# From paper PMC6683736 (The Journal of Cell Biology, 2019)
# Assays:
# [1] = tested on: Xenopus embryos; assay: Junctional localization in gastrula-stage embryos; format: in vivo, Xenopus laevis; details: live confocal, mNeon-tagged
# In short: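 Embryos were microinjected in the animal hemisphere with mRNAs, either at the two-cell stage (each cell twice) or at the four-cell stage (once). They were raised to gastrula stage (10.5–12) and live-imaged by confocal. mNeon-tagged protein was coexpressed with BFP-ZO-1 (tight junction marker) and PLEKHA7-mCherry (adherens junction marker), and the junctional-to-cytosolic intensity ratio was quantified.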
# [2] = tested on: Scribble PDZ1 domain; assay: X-ray crystal structure of Scribble PDZ1/SGEF-PDZpeptide complex; format: binding, human; details: 1.1 Å, PDB ID 6MYE
# [3] = tested on: Scribble; assay: Coimmunoprecipitation of SGEF constructs with GFP-Scribble, HEK293FT lysates; format: binding, Human; details: GFP-trap nanobodies, WB
# [4] = tested on: SGEF; assay: Coimmunoprecipitation of Dlg1 constructs with SGEF, HEK293FT lysates; format: binding, Human; details: WB
# In short: (§1)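 HEK293FT cells were co-transfected by calcium phosphate; medium was changed at 24 h and cells harvested at 48 h. Lysis was in Tris-HCl pH 7.4, MgCl2, 150 mM NaCl, 1% Triton X-100 and protease inhibitors. Equal protein was incubated with GFP-Trap beads for 1 h at 4°C, washed four times, then immunoblotted with anti-GFP and anti-myc (or anti-His).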
# [5] = tested on: Dlg1; assay: Coimmunoprecipitation of SGEF constructs with GFP-Dlg1, HEK293FT lysates; format: binding, Mouse; details: GFP-trap nanobodies, WB
# In short: as §1
Molecule,interaction with Scribble [3],interaction with Dlg1 [5],other results
"mNeon-RhoG: mNeon-tagged small GTPase RhoG, 1–191",–,–,localization at apical junctional complex [1]: more broadly localized along the lateral membrane
ac-KPNGLLITDFPVEDCONH2 [SGEF-PDZpeptide],–,–,"accessible surface area covered by peptide [2]: ~500 Å^2; binding register in the PDZ pockets [2]: novel interactions through pockets near the α1 helix in Scribble PDZ1 (S+1 pocket), which accommodate the P+1 Pro in SGEF; residues of peptide interacting with Scribble PDZ domain [2]: 11 residues"
"Gly 45 residue for Pro: SGEF with Gly 45 replaced by Pro (protein, UniProt Q96DR7 1-871, looked up, variant G45P) Rho guanine nucleotide …: MDGESEVDFSSNSITPLWRRRSIPQPHQVLGRSKPRPQSYQSPNPLLITDFPVEDGGTLLAAQIPAQVPTASDSRTVHRSPLLLGAQRRAVANGGTASPEYRAASPRLRRPKSPKLPKAVPGGSPKSPANGAVTLPAPPPPPVLRPPRTPNAPAPCTPEEDLTGLTASPVPSPTANGLAANNDSPGSGSQSGRKAKDPERGLFPGPQKSSSEQKLPLQRLPSQENELLENPSVVLSTNSPAALKVGKQQIIPKSLASEIKISKSNNQNVEPHKRLLKVRSMVEGLGGPLGHAGEESEVDNDVDSPGSLRRGLRSTSYRRAVVSGFDFDSPTSSKKKNRMSQPVLKVVMEDKEKFSSLGRIKKKMLKGQGTFDGEENAVLYQNYKEKALDIDSDEESEPKEQKSDEKIVIHHKPLRSTWSQLSAVKRKGLSQTVSQEERKRQEAIFEVISSEHSYLLSLEILIRMFKNSKELSDTMTKTERHHLFSNITDVCEASKKFFIELEARHQNNIFIDDISDIVEKHTASTFDPYVKYCTNEVYQQRTLQKLLATNPSFKEVLSRIESHEDCRNLPMISFLILPMQRVTRLPLLMDTICQKTPKDSPKYEVCKRALKEVSKLVRLCNEGARKMERTEMMYTINSQLEFKIKPFPLVSSSRWLVKRGELTAYVEDTVLFSRRTSKQQVYFFLFNDVLIITKKKSEESYNVNDYSLRDQLLVESCDNEELNSSPGKNSSTMLYSRQSSASHLFTLTVLSNHANEKVEMLLGAETQSERARWITALGHSSGKPPADRTSLTQVEIVRSFTAKQPDELSLQVADVVLIYQRVSDGWYEGERLRDGERGWFPMECAKEITCQATIDKNVERMGRLLGLETNV",abolished the interaction,–,–
"T49A (protein, UniProt Q96DR7 1-871, looked up, variant T49A) Rho guanine nucleotide …: MDGESEVDFSSNSITPLWRRRSIPQPHQVLGRSKPRPQSYQSPNGLLIADFPVEDGGTLLAAQIPAQVPTASDSRTVHRSPLLLGAQRRAVANGGTASPEYRAASPRLRRPKSPKLPKAVPGGSPKSPANGAVTLPAPPPPPVLRPPRTPNAPAPCTPEEDLTGLTASPVPSPTANGLAANNDSPGSGSQSGRKAKDPERGLFPGPQKSSSEQKLPLQRLPSQENELLENPSVVLSTNSPAALKVGKQQIIPKSLASEIKISKSNNQNVEPHKRLLKVRSMVEGLGGPLGHAGEESEVDNDVDSPGSLRRGLRSTSYRRAVVSGFDFDSPTSSKKKNRMSQPVLKVVMEDKEKFSSLGRIKKKMLKGQGTFDGEENAVLYQNYKEKALDIDSDEESEPKEQKSDEKIVIHHKPLRSTWSQLSAVKRKGLSQTVSQEERKRQEAIFEVISSEHSYLLSLEILIRMFKNSKELSDTMTKTERHHLFSNITDVCEASKKFFIELEARHQNNIFIDDISDIVEKHTASTFDPYVKYCTNEVYQQRTLQKLLATNPSFKEVLSRIESHEDCRNLPMISFLILPMQRVTRLPLLMDTICQKTPKDSPKYEVCKRALKEVSKLVRLCNEGARKMERTEMMYTINSQLEFKIKPFPLVSSSRWLVKRGELTAYVEDTVLFSRRTSKQQVYFFLFNDVLIITKKKSEESYNVNDYSLRDQLLVESCDNEELNSSPGKNSSTMLYSRQSSASHLFTLTVLSNHANEKVEMLLGAETQSERARWITALGHSSGKPPADRTSLTQVEIVRSFTAKQPDELSLQVADVVLIYQRVSDGWYEGERLRDGERGWFPMECAKEITCQATIDKNVERMGRLLGLETNV",completely abolish the interaction,–,–
"Dlg1 C-terminal construct: C-terminal half of Dlg1 comprising the SH3 and GUK domains (protein, left off: GFP (inferred from the legend of Figure 2), end not stated, kept) KRSLYVRALFDYDKTKDSGLPSQGLNFKFGDILHVINASDDEWWQARQVTPDGESDEVGVIPSKRRVEKKERARLKTVKFNSKTRDKGEIPDDMGSKGLKHVTSNASDSESSYRGQEEYVLSYEPVNQQEVNYTRPVIILGPMKDRINDDLISEFPDKFGSCVPHTTRPKRDYEVDGRDYHFVTSREQMEKDIQEHKFIEAGQYNNHLYGTSVQSVREVAEKGKHCILDVSGNAIKRLQIAQLYPISIFIKPKSMENIMEMNKRLTEEQARKTFERAMKLEQEFTEHFTAIVQGDTLEDIYNQVKQIIEEQSGSYIWVPAKEKL",–,–,interaction with SGEF [4]: able to bind efficiently to SGEF
"SGEF 1–350: SGEF deletion mutant 1–350 (protein, left off: myc (inferred from the legend of Figure 2), end not stated, kept) MDGESEVDFSSNSITPLWRRRSIPQPHQVLGRSKPRPQSYQSPNGLLITDFPVEDGGTLLAAQIPAQVPTASDSRTVHRSPLLLGAQRRAVANGGTASPEYRAASPRLRRPKSPKLPKAVPGGSPKSPANGAVTLPAPPPPPVLRPPRTPNAPAPCTPEEDLTGLTASPVPSPTANGLAANNDSPGSGSQSGRKAKDPERGLFPGPQKSSSEQKLPLQRLPSQENELLENPSVVLSTNSPAALKVGKQQIIPKSLASEIKISKSNNQNVEPHKRLLKVRSMVEGLGGPLGHAGEESEVDNDVDSPGSLRRGLRSTSYRRAVVSGFDFDSPTSSKKKNRMSQPVLKVVMED",–,able to bind to Dlg1,–
"414–871: C-terminal half of SGEF: DH-PH domain, SH3 domain and PBM (protein, UniProt Q96DR7 414-871, looked up, fragment) LRSTWSQLSAVKRKGLSQTVSQEERKRQEAIFEVISSEHSYLLSLEILIRMFKNSKELSDTMTKTERHHLFSNITDVCEASKKFFIELEARHQNNIFIDDISDIVEKHTASTFDPYVKYCTNEVYQQRTLQKLLATNPSFKEVLSRIESHEDCRNLPMISFLILPMQRVTRLPLLMDTICQKTPKDSPKYEVCKRALKEVSKLVRLCNEGARKMERTEMMYTINSQLEFKIKPFPLVSSSRWLVKRGELTAYVEDTVLFSRRTSKQQVYFFLFNDVLIITKKKSEESYNVNDYSLRDQLLVESCDNEELNSSPGKNSSTMLYSRQSSASHLFTLTVLSNHANEKVEMLLGAETQSERARWITALGHSSGKPPADRTSLTQVEIVRSFTAKQPDELSLQVADVVLIYQRVSDGWYEGERLRDGERGWFPMECAKEITCQATIDKNVERMGRLLGLETNV",–,showed no binding,–
"SGEF ΔETNV: SGEF with deletion of the PBM, 1–867 (protein, left off: myc (inferred from the legends of Figures 1 and 2), end not stated, kept) MDGESEVDFSSNSITPLWRRRSIPQPHQVLGRSKPRPQSYQSPNGLLITDFPVEDGGTLLAAQIPAQVPTASDSRTVHRSPLLLGAQRRAVANGGTASPEYRAASPRLRRPKSPKLPKAVPGGSPKSPANGAVTLPAPPPPPVLRPPRTPNAPAPCTPEEDLTGLTASPVPSPTANGLAANNDSPGSGSQSGRKAKDPERGLFPGPQKSSSEQKLPLQRLPSQENELLENPSVVLSTNSPAALKVGKQQIIPKSLASEIKISKSNNQNVEPHKRLLKVRSMVEGLGGPLGHAGEESEVDNDVDSPGSLRRGLRSTSYRRAVVSGFDFDSPTSSKKKNRMSQPVLKVVMEDKEKFSSLGRIKKKMLKGQGTFDGEENAVLYQNYKEKALDIDSDEESEPKEQKSDEKIVIHHKPLRSTWSQLSAVKRKGLSQTVSQEERKRQEAIFEVISSEHSYLLSLEILIRMFKNSKELSDTMTKTERHHLFSNITDVCEASKKFFIELEARHQNNIFIDDISDIVEKHTASTFDPYVKYCTNEVYQQRTLQKLLATNPSFKEVLSRIESHEDCRNLPMISFLILPMQRVTRLPLLMDTICQKTPKDSPKYEVCKRALKEVSKLVRLCNEGARKMERTEMMYTINSQLEFKIKPFPLVSSSRWLVKRGELTAYVEDTVLFSRRTSKQQVYFFLFNDVLIITKKKSEESYNVNDYSLRDQLLVESCDNEELNSSPGKNSSTMLYSRQSSASHLFTLTVLSNHANEKVEMLLGAETQSERARWITALGHSSGKPPADRTSLTQVEIVRSFTAKQPDELSLQVADVVLIYQRVSDGWYEGERLRDGERGWFPMECAKEITCQATIDKNVERMGRLLGL",no effect on the ability of SGEF to bind to Scribble,still interacted efficiently with Dlg1,–
"SGEF 228–871: SGEF deletion mutant, binds to Dlg1 but not to Scribble (protein, left off: myc (inferred from the legends of Figures 1 and 2), end not stated, kept) LENPSVVLSTNSPAALKVGKQQIIPKSLASEIKISKSNNQNVEPHKRLLKVRSMVEGLGGPLGHAGEESEVDNDVDSPGSLRRGLRSTSYRRAVVSGFDFDSPTSSKKKNRMSQPVLKVVMEDKEKFSSLGRIKKKMLKGQGTFDGEENAVLYQNYKEKALDIDSDEESEPKEQKSDEKIVIHHKPLRSTWSQLSAVKRKGLSQTVSQEERKRQEAIFEVISSEHSYLLSLEILIRMFKNSKELSDTMTKTERHHLFSNITDVCEASKKFFIELEARHQNNIFIDDISDIVEKHTASTFDPYVKYCTNEVYQQRTLQKLLATNPSFKEVLSRIESHEDCRNLPMISFLILPMQRVTRLPLLMDTICQKTPKDSPKYEVCKRALKEVSKLVRLCNEGARKMERTEMMYTINSQLEFKIKPFPLVSSSRWLVKRGELTAYVEDTVLFSRRTSKQQVYFFLFNDVLIITKKKSEESYNVNDYSLRDQLLVESCDNEELNSSPGKNSSTMLYSRQSSASHLFTLTVLSNHANEKVEMLLGAETQSERARWITALGHSSGKPPADRTSLTQVEIVRSFTAKQPDELSLQVADVVLIYQRVSDGWYEGERLRDGERGWFPMECAKEITCQATIDKNVERMGRLLGLETNV",unable to bind,able to bind efficiently to Dlg1,"localization at apical junctional complex [1]: predominantly cytosolic, with only a small fraction still targeted to junctions"
